pEC50: −log10 of the molar value. Active and inactive are the calls of the source.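 Rule for the calls: active = toxic dose over ten times the dose restoring drug killing, with toxic dose under 15 µM; inactive = the rest.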
Test system: Jurkat/DNR viability with daunorubicin, trypan blue, 7 d
Test: chemoreversal in ABCB1 cells, dose response, ABC transporter inhibitor project, paired ABCG2 counter-screen, SAR hit validation (AID 488973)
Details: for CC50: measured here: toxicity without chemotherapeutic (TD50)
Method in brief: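 System – ABCB1-expressing drug-resistant Jurkat/DNR cells · Input – 100,000 cells per mL · Timing – 7-day exposure of cells to test compound · Detection – trypan blue cell counts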

SMILES | EC50 | CC50 [µM] | pEC50
O=C(c1ccncc1)N1CCN(c2cc(-c3ccccc3)nc3cc(-c4cccc(Cl)c4)nn23)CC1 | 0.25 µM (inactive) | 10.9 | 
COc1cccc(-c2cc(N3CCN(C(=O)c4ccoc4)CC3)n3nc(-c4cccc(OC)c4)cc3n2)c1 | 0.03 µM (inactive) | 7.93 | 
Cc1nc2cc(-c3cccc(Cl)c3)nn2c(N2CCN(C(=O)c3ccsc3)CC2)c1C | 1.13 µM (inactive) | 10.1 | 
COc1ccc(-c2cc3nc(-c4ccccc4)cc(N4CCN(C(=O)c5ccsc5)CC4)n3n2)cc1 | 0.14 µM (inactive) | 4.9 | 
O=C(Cc1ccccc1)N1CCN(c2cc(-c3ccccc3)nc3cc(-c4cccc(Cl)c4)nn23)CC1 |  | 17.8 | 6.29
O=C(c1ccoc1)N1CCN(c2cc(-c3ccco3)nc3cc(-c4ccccc4)nn23)CC1 | 0.55 µM (inactive) | 5.52 | 
Cc1nc2cc(-c3cccc(Cl)c3)nn2c(N2CCN(C(=O)c3ccco3)CC2)c1C |  | > 100 | 5.80
O=C(c1ccoc1)N1CCN(c2cc(-c3ccccc3)nc3cc(-c4ccncc4)nn23)CC1 | 1.52 µM (inactive) | 9.52 | 
COc1ccc(-c2[nH]nc3nc(N4CCN(C(=O)c5ccoc5)CC4)cc(C(F)(F)F)c23)cc1 | 0.33 µM (inactive) | 0.455 | 
COc1ccc(-c2cc3nc(-c4ccccc4)cc(N4CCN(C(=O)c5ccccc5)CC4)n3n2)cc1 |  | 16.9 | 6.72
O=C(C1CCCO1)N1CCN(c2c3c(nc4cc(-c5cccc(F)c5)nn24)CCCC3)CC1 (centres undefined) | 3.58 µM (inactive) | 12.3 | 
O=C(c1ccoc1)N1CCN(c2cc(-c3ccncc3)nc3cc(-c4cccc(Cl)c4)nn23)CC1 | 0.6 µM (inactive) | 13.5 | 
COc1cc(OC)cc(-c2cc3nc(C)c(C)c(N4CCN(C(=O)c5ccoc5)CC4)n3n2)c1 | 0.1 µM (inactive) | 9.52 | 
COc1cccc(-c2cc3nc(C)c(C)c(N4CCN(C(=O)c5ccoc5)CC4)n3n2)c1 |  | > 100 | 6.09
O=C(c1ccco1)N1CCN(c2c3c(nc4cc(-c5cccc(F)c5)nn24)CCCC3)CC1 | 2.94 µM (inactive) | 5.32 | 
O=C(c1ccoc1)N1CCN(c2cc(-c3ccco3)nc3cc(-c4cccc(Cl)c4)nn23)CC1 | 0.53 µM (inactive) | 8.53 | 
O=C(c1ccoc1)N1CCN(c2cc(-c3cccnc3)nc3cc(-c4cccc(Cl)c4)nn23)CC1 | 0.2 µM (inactive) | 5.33 | 
Cc1nc2cc(-c3cccc(Cl)c3)nn2c(N2CCN(C(=O)c3ccoc3)CC2)c1C | 0.51 µM (inactive) | 5.33 | 
COc1ccc(-c2cc3nc(-c4ccccc4)cc(N4CCN(C(=O)c5ccoc5)CC4)n3n2)cc1 | 0.23 µM (inactive) | 5.54 | 

SMILES | EC50 | CC50 [µM] | pEC50
Cc1cc(N2CCN(C(=O)c3ccco3)CC2)n2nc(-c3ccc(F)cc3)cc2n1 | 5.33 µM (inactive) | 4.2 | 
COc1ccc(-c2cc3nc(C)c(C)c(N4CCN(C(=O)c5ccco5)CC4)n3n2)cc1 |  | > 100 | 6.28
Cc1nc2cc(-c3ccc4c(c3)OCO4)nn2c(N2CCN(C(=O)c3ccoc3)CC2)c1C |  | > 100 | 6.89
COc1ccccc1-c1cc2nc(-c3ccccc3)cc(N3CCN(C(=O)c4ccoc4)CC3)n2n1 | 0.45 µM (inactive) | 4.37 | 
COc1cccc(-c2cc3nc(-c4ccco4)cc(N4CCN(C(=O)c5ccoc5)CC4)n3n2)c1 | 0.47 µM (inactive) | 5.52 | 
O=C(c1ccco1)N1CCN(c2cc(-c3ccccc3)nc3cc(-c4cccc(F)c4)nn23)CC1 | 0.58 µM (inactive) | 2.16 | 
CC(=O)N1CCN(c2c(C)c(C)nc3cc(-c4cccc(F)c4)nn23)CC1 | 19.8 µM (inactive) | > 100 | 
COc1cccc(C(=O)N2CCN(c3cc(-c4ccccc4)nc4cc(-c5cccc(Cl)c5)nn34)CC2)c1 |  | > 100 | 6.46
Cc1ccc(-c2cc3nc(-c4ccccc4)cc(N4CCN(C(=O)c5ccoc5)CC4)n3n2)cc1 | 0.29 µM (inactive) | 5.77 | 
Cc1cc(N2CCN(C(=O)c3ccco3)CC2)n2nc(-c3ccccc3)nc2n1 | 4.92 µM (inactive) | 11.8 | 
COc1cccc(-c2cc3nc(C)c(C)c(N4CCN(Cc5ccco5)CC4)n3n2)c1 |  | > 100 | 7.70
COc1ccc(-c2cc3nc(C)c(C)c(N4CCN(C(C)=O)CC4)n3n2)cc1 |  | 105 | 5.22
O=C(c1cccnc1)N1CCN(c2cc(-c3ccccc3)nc3cc(-c4cccc(Cl)c4)nn23)CC1 | 0.17 µM (inactive) | 4.72 | 
O=C(c1ccco1)N1CCN(c2cc(-c3ccccc3)nc3cc(-c4cccc(Cl)c4)nn23)CC1 | 0.7 µM (inactive) | 3.18 | 
O=C(c1ccco1)N1CCN(c2cc(Cc3ccccc3)nc3cc(-c4cccc(Cl)c4)nn23)CC1 | 1.41 µM (inactive) | 8.47 | 
Cc1cc(N2CCN(C(=O)c3ccco3)CC2)n2nc(C)c(-c3ccccc3)c2n1 | 3.58 µM (inactive) | 3.31 | 
Cc1nc2ncnn2c(N2CCN(C(=O)c3ccco3)CC2)c1Cc1ccccc1 | 12.3 µM (inactive) | > 100 | 
Cc1nc2cc(-c3ccc(F)cc3)nn2c(N2CCN(C(=O)c3ccco3)CC2)c1C | 1.82 µM (inactive) | 5.33 | 

From PubChem BioAssay AID488973 (NMMLSC, 2010)
